Measured values from ChEMBL document CHEMBL1153606, “Microwave assisted synthesis of new indophenazine 1,3,5-trisubstruted pyrazoline derivatives of benzofuran and their antimicrobial activity” (2009).
Converted amounts (≈) assume the structure as drawn. The source made the active and inactive calls. The rule behind the calls is not given here.

How the values were obtained:
Streptococcus agalactiae [1] = test: Antibacterial activity against multidrug-resistant Streptococcus agalactiae after 20 hrs by cylinder and well method; assay type: functional
Summary of the method: (§1)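 Agar diffusion assay: organisms grown overnight on 2% agar with 5% sheep blood under 10% CO2. Inocula were diluted in Ringer solution, treated in Todd–Hewitt medium and spread on agar plates. Drug spots were applied, with about 5 × 10^3 CFU/spot. Plates were held at 37 °C for 20 h. Inhibition zones were read in mm against standard drugs and vehicle.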

Streptococcus pyogenes [2] = test: Antibacterial activity against multidrug-resistant Streptococcus pyogenes after 20 hrs by cylinder and well method; assay type: functional; summary of the method: as §1
Streptococcus pneumoniae [3] = test: Antibacterial activity against multidrug-resistant Streptococcus pneumoniae after 24 hrs by broth microdilution method; assay type: functional
Summary of the method: (§2)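 MIC was determined in Mueller–Hinton broth.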

Staphylococcus aureus [4] = test: Antibacterial activity against multidrug-resistant Staphylococcus aureus after 20 hrs by cylinder and well method; assay type: functional; summary of the method: as §1
Escherichia coli [5] = test: Antibacterial activity against multidrug-resistant Escherichia coli broth after 24 hrs by broth microdilution method; assay type: functional; summary of the method: as §2
Streptococcus pyogenes [6] = test: Antibacterial activity against multidrug-resistant Streptococcus pyogenes after 24 hrs by broth microdilution method; assay type: functional; summary of the method: as §2
[7] = test system: Salmonella enterica subsp. enterica; test: Antibacterial activity against multidrug-resistant Salmonella typhi after 20 hrs by cylinder and well method; assay type: functional, Salmonella enterica subsp. enterica serovar Typhi; summary of the method: as §1
Streptococcus agalactiae [8] = test: Antibacterial activity against multidrug-resistant Streptococcus agalactiae after 24 hrs by broth microdilution method; assay type: functional; summary of the method: as §2
Streptococcus pneumoniae [9] = test: Antibacterial activity against multidrug-resistant Streptococcus pneumoniae after 20 hrs by cylinder and well method; assay type: functional; summary of the method: as §1
Candida albicans = test: Antifungal activity against Candida albicans after 30 to 72 hrs by agar culture method; assay type: functional, organism-based
Summary of the method: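 Agar well assay on C. albicans: compounds at a range of concentrations in DMF were loaded into 6 mm wells. Plates were incubated at 30 °C for 30–72 h. Inhibition zones were read in mm against standard drugs.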

[10] = test system: Salmonella enterica subsp. enterica; test: Antibacterial activity against multidrug-resistant Salmonella typhi after 24 hrs by broth microdilution method; assay type: functional, Salmonella enterica subsp. enterica serovar Typhi; summary of the method: as §2
Staphylococcus aureus [11] = test: Antibacterial activity against multidrug-resistant Staphylococcus aureus after 24 hrs by broth microdilution method; assay type: functional; summary of the method: as §2
Pseudomonas aeruginosa [12] = test: Antibacterial activity against multidrug-resistant Pseudomonas aeruginosa after 20 hrs by cylinder and well method; assay type: functional; summary of the method: as §1
Pseudomonas aeruginosa [13] = test: Antibacterial activity against multidrug-resistant Pseudomonas aeruginosa after 24 hrs by broth microdilution method; assay type: functional; summary of the method: as §2
Escherichia coli [14] = test: Antibacterial activity against multidrug-resistant Escherichia coli after 20 hrs by cylinder and well method; assay type: functional; summary of the method: as §1

Structure (SMILES) | inhibition zone (IZ) (Streptococcus agalactiae [1]) [mm] | inhibition zone (IZ) (Streptococcus pyogenes [2]) [mm] | MIC (Streptococcus pneumoniae [3]) [µg/mL] | inhibition zone (IZ) (Staphylococcus aureus [4]) [mm] | MIC (Escherichia coli [5]) [µg/mL] | MIC (Streptococcus pyogenes [6]) [µg/mL] | inhibition zone (IZ) [7] [mm] | MIC (Streptococcus agalactiae [8]) [µg/mL] | inhibition zone (IZ) (Streptococcus pneumoniae [9]) [mm] | Activity (Candida albicans) | MIC [10] [µg/mL] | MIC (Staphylococcus aureus [11]) [µg/mL] | inhibition zone (IZ) (Pseudomonas aeruginosa [12]) [mm] | MIC (Pseudomonas aeruginosa [13]) [µg/mL] | inhibition zone (IZ) (Escherichia coli [14]) [mm]
O=C(Cn1c2ccccc2c2nc3ccccc3nc21)N1N=C(c2cc3ccccc3o2)CC1c1ccccc1O (centres undefined) | 11 | 10 | 9.5 (≈ 17.7 µM) | 13 | 1 (≈ 1.86 µM) | 26 (≈ 48.4 µM) | 13 | 22 (≈ 40.9 µM) | 12 | inactive | 8.5 (≈ 15.8 µM) | 6 (≈ 11.2 µM) | 15 | 3.5 (≈ 6.51 µM) | 18
COc1ccc(C2CC(c3cc4ccccc4o3)=NN2C(=O)Cn2c3ccccc3c3nc4ccccc4nc32)cc1 (centres undefined) | 14 | 14 | 4.5 (≈ 8.16 µM) | 12 | 5 (≈ 9.06 µM) | 23.5 (≈ 42.6 µM) | 11 | 19 (≈ 34.4 µM) | 16 | inactive | 12 (≈ 21.8 µM) | 8 (≈ 14.5 µM) | 13 | 12.5 (≈ 22.7 µM) | 17
O=C(Cn1c2ccccc2c2nc3ccccc3nc21)N1N=C(c2cc3ccccc3o2)CC1c1ccccc1[N+](=O)[O-] (centres undefined) | 12 | 10 | 8.5 (≈ 15 µM) | 12 | 5.5 (≈ 9.71 µM) | 24 (≈ 42.4 µM) | 10 | 22 (≈ 38.8 µM) | 13 | inactive | 14.5 (≈ 25.6 µM) | 9.5 (≈ 16.8 µM) | 12 | 10.5 (≈ 18.5 µM) | 16
CCn1cc(C(=O)O)c(=O)c2cc(F)c(N3CCNCC3)cc21 [NORFLOXACIN] | 32 | 30 | 0.12 (≈ 0.376 µM) | 28 | 1.3 (≈ 4.07 µM) | 2.6 (≈ 8.14 µM) | 24 | 22 (≈ 68.9 µM) | 22 |  | 20.2 (≈ 63.3 µM) | 1.5 (≈ 4.7 µM) | 28 | 1.8 (≈ 5.64 µM) | 20
O=C(Cn1c2ccccc2c2nc3ccccc3nc21)N1N=C(c2cc3ccccc3o2)CC1c1ccc(Cl)cc1 (centres undefined) | 10 | 14 | 5.5 (≈ 9.89 µM) | 8 | 22.5 (≈ 40.5 µM) | 22 (≈ 39.6 µM) | 10 | 28 (≈ 50.4 µM) | 15 | inactive | 16 (≈ 28.8 µM) | 16.5 (≈ 29.7 µM) | 10 | 16.5 (≈ 29.7 µM) | 7
O=C(Cn1c2ccccc2c2nc3ccccc3nc21)N1N=C(c2cc3ccccc3o2)CC1c1ccc(O)cc1 (centres undefined) | 8 | 15 | 8.5 (≈ 15.8 µM) | 14 | 14 (≈ 26 µM) | 20.5 (≈ 38.1 µM) | 8 | 32.5 (≈ 60.5 µM) | 12 | inactive | 19.5 (≈ 36.3 µM) | 6.5 (≈ 12.1 µM) | 8 | 26 (≈ 48.4 µM) | 10
CN(C)c1ccc(C2CC(c3cc4ccccc4o3)=NN2C(=O)Cn2c3ccccc3c3nc4ccccc4nc32)cc1 (centres undefined) | 7 | 9 | 9 (≈ 15.9 µM) | 14 | 13.5 (≈ 23.9 µM) | 25.5 (≈ 45.2 µM) | 10 | 36.5 (≈ 64.6 µM) | 13 | inactive | 9.5 (≈ 16.8 µM) | 7 (≈ 12.4 µM) | 11 | 14 (≈ 24.8 µM) | 10
COc1ccc(C2CC(c3cc4ccccc4o3)=NN2C(=O)Cn2c3ccccc3c3nc4ccccc4nc32)c(O)c1 (centres undefined) | 11 | 14 | 5 (≈ 8.81 µM) | 13 | 13.5 (≈ 23.8 µM) | 26 (≈ 45.8 µM) | 11 | 28 (≈ 49.3 µM) | 16 | inactive | 14.5 (≈ 25.5 µM) | 9 (≈ 15.9 µM) | 10 | 18.5 (≈ 32.6 µM) | 11
